INS-1E ATP HTS: INS-1E beta cell protection from cytokine death. INS-1E cytokine-induced death, ATP luminescence, 48 h; normalised: neutral wells 0, positive control 100. protection from cytokine-induced ATP loss, % at 10 µM. 0.1% of 20,000 active. AID 488910;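 active = mean replicate protection from cytokine-induced ATP loss at least 50% and at least 75% of replicates each reaching 50%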
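Material: INS-1E rat cells; Quantity: 8000 cells/well; Buffer or medium: phenol-red-free RPMI with 5% fetal bovine serum; Probe or stimulus: cytokine cocktail of IFN-γ, TNF-α and IL-1β; Compound dosing: single test concentration per compound, delivered by pin transfer; Incubation: 48 h co-treatment, 10 min post-lysis read; Signal: CellTiter-Glo luminescence.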
A1 apoptosis 2: A1 inhibition read as caspase activation; 24,000 tested, under 10 active; AID 2465; MEF A1-2A-BIM cells, caspase-Glo luminescence, 3 h; percent of clofoctol response, DMSO zero; caspase activation, % (concentration not given with the values); in the data active = caspase activation above about 5.9%
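system = A1-2A-BIM-expressing MEF cells | quantity = 2500 MEF cells/well | dosing = 50 nL compound per well, pinned | schedule = overnight cell settling, then 3 h compound exposure, 37 °C | signal = luminescence from DEVD-luciferin Caspase-Glo reagent, 1:1 in 50 mM HEPES, 1 h RT | read-out = Caspase-3/7 activation, seen as rise in luminescence signal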
T cruzi HTS: intracellular Trypanosoma cruzi inhibition | intracellular Trypanosoma cruzi in host cells, plate reader | activity score (inhibition), % at 5.01 µM | 4.9% of 22,000 active | AID 651903; in the data active = activity score above about 55%;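 note: parasites and compound incubated about four days before reading; 0% = median of neutral control wells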
Active calls of the source: *; . = no result given. This excerpt belongs to a sample that is enriched for hits.

SMILES	INS-1E ATP HTS	A1 apoptosis 2	T cruzi HTS
C[C@@H]1CN([C@@H](C)CO)C(=O)Cc2cc(NC(=O)Nc3ccccc3)ccc2O[C@@H]1CN(C)Cc1ccc(Cl)c(Cl)c1	-50	.	68*
C[C@H](CO)N1C[C@H](C)[C@@H](CN(C)Cc2ccc(Cl)c(Cl)c2)Oc2ccc(NS(=O)(=O)c3ccc(Cl)cc3)cc2C1=O	-6	.	64*
C[C@H]1CN([C@@H](C)CO)C(=O)c2cccc(NC(=O)c3ccc(-c4nccs4)cc3)c2O[C@@H]1CN(C)Cc1ccc(C(=O)Nc2ccccc2N)cc1	25	.	75*
Cc1ccc(S(=O)(=O)Nc2ccc3c(c2)C(=O)N([C@@H](C)CO)C[C@@H](C)[C@@H](CN(C)Cc2ccc(C(F)(F)F)cc2)OCCCC[C@H](C)O3)cc1	.	-1	.
O=C(N/N=C/c1cccc(O)c1O)c1ccccn1	-55	.	29
COC(=O)C(CC#Cc1ccc2c(c1)[C@]1(C(=O)N2)[C@H](c2ccc(O)cc2)N2[C@H](c3ccccc3)[C@H](c3ccccc3)OC(=O)[C@H]2[C@@H]1C(N)=O)C(=O)OC	.	-1	.
NC(=O)COc1ccc(/C=N/NC(=O)CCCCC(=O)NO)cc1	4	1	-4
Cc1cc(C(=O)Nc2cccc3c2O[C@H](CN(C)C(=O)Nc2ccccc2)[C@@H](C)CN([C@@H](C)CO)C3=O)n(C)n1	4	0	-41
C=CCNC(=O)[C@@H]1[C@H]2C(=O)O[C@H](c3ccccc3)[C@H](c3ccccc3)N2[C@H](c2ccc(OCCO)cc2)[C@@]12C(=O)Nc1ccccc12	.	-1	.
C[C@H](CO)N1C[C@H](C)[C@H](CN(C)S(=O)(=O)c2cccs2)Oc2c(NC(=O)Nc3ccc(C(F)(F)F)cc3)cccc2C1=O	-102	0	84*
C[C@@H]1CN([C@H](C)CO)C(=O)Cc2cc(NC(=O)Nc3ccc4c(c3)OCO4)ccc2O[C@@H]1CN(C)Cc1ccccc1	6	.	37
C=CCN1CCc2cc(OC)c(OC)cc2C1C#Cc1ccccc1 (stereo not given)	.	0	.
O=C(NO)c1ccc(C(=O)N/N=C/c2cccc(Oc3ccccc3)c2)cc1	5	-1	3
CC(C)(C)OC(=O)N1CCC[C@H]1/C=N/NC(=O)CCCCCC(=O)O	6	.	-5
O=C(CCCCC(=O)N/N=C/c1cccc(Oc2ccccc2)c1)NO	79*	0	7
COC(=O)CCCCCCC(=O)N/N=C/c1cccc(NC(=O)OC(C)(C)C)c1	2	-1	31
COc1ccc(S(=O)(=O)Nc2ccc3c(c2)C(=O)N([C@H](C)CO)C[C@H](C)[C@H](CN(C)Cc2ccc(C(F)(F)F)cc2)OCCCC[C@@H](C)O3)cc1	1	.	65*
O=C(CCCCCCC(=O)Nc1ccccc1O)N/N=C/c1ccccc1Br	0	.	1
C[C@@H]1CN([C@@H](C)CO)C(=O)c2cccc(NC(=O)Nc3ccc(C(F)(F)F)cc3)c2O[C@H]1CN(C)CC1CC1	-35	0	10
C[C@@H]1CCCCO[C@H](CN(C)Cc2ccc(Cl)c(Cl)c2)[C@@H](C)CN([C@H](C)CO)C(=O)c2cc(NC(=O)Nc3ccc(F)cc3)ccc2O1	-9	0	86*
C[C@@H]1CN([C@@H](C)CO)C(=O)c2cccc(NC(=O)c3ccncc3)c2O[C@H]1CN(C)Cc1ccncc1	13	-1	-17
C[C@@H]1CN([C@H](C)CO)C(=O)Cc2cc(NS(=O)(=O)c3ccc(Cl)cc3)ccc2O[C@@H]1CN(C)Cc1ccc2c(c1)OCO2	-11	.	60*
C[C@H]1CN([C@@H](C)CO)C(=O)c2cccc(NC(=O)c3nc4ccccc4s3)c2O[C@H]1CN(C)S(=O)(=O)c1ccc(Cl)cc1	2	0	36
C[C@@H]1CN([C@H](C)CO)C(=O)c2cccc(NC(=O)c3ccncc3)c2O[C@H]1CN(C)Cc1ccc(Oc2ccccc2)cc1	-26	0	85*
C[C@@H]1CN([C@H](C)CO)C(=O)Cc2cc(NC(=O)Nc3ccc(C(F)(F)F)cc3)ccc2O[C@@H]1CN(C)S(=O)(=O)c1cccs1	1	.	66*
SMILES	INS-1E ATP HTS	A1 apoptosis 2	T cruzi HTS
C[C@H](CO)N1C[C@H](C)[C@@H](CN(C)Cc2ccc3c(c2)OCO3)Oc2ccc(N(C)C)cc2CC1=O	.	0	.
O=C(NO)c1ccc(C(=O)N/N=C/c2ccc3ccccc3c2O)cc1	-62	0	14
NC(=O)COc1ccccc1/C=N/NC(=O)c1ccccc1O	-4	-1	-34
O=C(CCCCCC(=O)N/N=C/CCC1CCCCC1)NO	.	1	.
C[C@H](CO)N1C[C@H](C)[C@@H](CN(C)Cc2ccc(C(F)(F)F)cc2)Oc2ccc(NS(=O)(=O)c3ccc(Cl)cc3)cc2C1=O	-8	.	71*
O=C(N/N=C/c1ccc2ccccc2c1O)c1ccccn1	-107	-4	61*
COc1ccc(NC(=O)Nc2cccc3c2O[C@@H](CN(C)Cc2ccc(C(=O)Nc4ccccc4N)cc2)[C@H](C)CN([C@@H](C)CO)C3=O)cc1	-2	.	77*
O=C(CCCCCC(=O)NN=C1CCCCCCC1)NO	.	0	.
C[C@H](CO)N1C[C@H](C)[C@@H](CN(C)Cc2ccc(Oc3ccccc3)cc2)Oc2ccc(NC(=O)Nc3ccc(F)cc3)cc2CC1=O	.	0	.
COCCOC(=O)N1C(=O)[C@@]2(c3cc(C#Cc4ccc(OC)cc4)ccc31)[C@H](C(=O)N1CCCCCCC1)[C@H]1C(=O)O[C@H](c3ccccc3)[C@H](c3ccccc3)N1[C@@H]2c1ccc(O)cc1	.	-1	.
O=C(O)c1cccc(/C=N/NC(=O)c2ccccn2)c1	1	-7	-12
C[C@@H]1CN([C@H](C)CO)C(=O)c2cc(NC(=O)c3ccncc3)ccc2O[C@H]1CN(C)Cc1ccc(C(=O)Nc2ccccc2N)cc1	-11	0	-14
C[C@@H]1CCCCO[C@@H](CN(C)C(=O)c2ccncc2)[C@@H](C)CN([C@@H](C)CO)C(=O)c2cc(NC(=O)c3ccccc3)ccc2O1	.	2	.
C[C@H](CO)N1C[C@H](C)[C@H](CN(C)Cc2ccc(Oc3ccccc3)cc2)Oc2c(NC(=O)Nc3ccc4c(c3)OCO4)cccc2C1=O	-46	-1	78*
Cc1ccc(S(=O)(=O)Nc2cccc3c2O[C@@H](CN(C)Cc2ccc(C(=O)Nc4ccccc4N)cc2)[C@@H](C)CN([C@H](C)CO)C3=O)cc1	5	0	57*
